Laboratory results as given in ChEMBL document CHEMBL1133678, “Synthesis of new indeno[1,2-c]isoquinolines: cytotoxic non-camptothecin topoisomerase I inhibitors” (2000).

What was measured:
Type in all cases: functional
[1] = test system: Panel (Carcinoma cell lines); test: Mean graph midpoint for growth inhibition of all human cancer cell lines; parameters: unit: µM
How it was run: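 Mean graph midpoint across all cell lines successfully tested in the roughly 55-line human cancer panel. Each line's GI50 is the 50% growth-inhibition concentration, tested over 10^-4 to 10^-8 M. Out-of-range values were set to 10^-8 M or 10^-4 M before averaging.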

SN12C = test: Antiproliferative activity was determined for 50% growth inhibition against human renal SN12C cell line
How it was run: (§1)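 Human cancer cell lines from the roughly 55-line panel. GI50 is the concentration giving 50% growth inhibition. The test range was 10^-4 to 10^-8 M. Values outside the range were set to the minimum (10^-8 M) or the maximum (10^-4 M).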

UACC-62 = test: Antiproliferative activity was determined for 50% growth inhibition against human melanoma UACC-62 cell line; how it was run: as §1
OVCAR-3 = test: Antiproliferative activity was determined for 50% growth inhibition against human ovarian OVCAR-3 cell line; how it was run: as §1
DU-145 = test: Antiproliferative activity was determined for 50% growth inhibition against human Prostate DU-145 cell line; how it was run: as §1
HCT-116 = test: Antiproliferative activity was determined for 50% growth inhibition against human colon HCT116 cell line; how it was run: as §1
HOP-62 = test: Antiproliferative activity was determined for 50% growth inhibition against human lung HOP-62 cell line; how it was run: as §1
SF-539 = test: Antiproliferative activity was determined for 50% growth inhibition against human CNS SF-539 cell line; how it was run: as §1
MDA-MB-435 = test: Antiproliferative activity was determined for 50% growth inhibition against human breast MDA-MB-435 cell line; how it was run: as §1

## O=C1c2cc3c(cc2-c2c1c1ccccc1c(=O)n2CCCCl)OCO3
[1]
  MGM: 35.1
SN12C; Homo sapiens, SN12C
  GI50: > 100 µM
UACC-62; Homo sapiens, UACC-62
  GI50: 53.8 µM
OVCAR-3; Homo sapiens, OVCAR-3
  GI50: 66.3 µM
DU-145; Homo sapiens, DU-145
  GI50: 12.7 µM
HCT-116; Homo sapiens, HCT-116
  GI50: 74 µM
HOP-62; Homo sapiens, HOP-62
  GI50: 13.1 µM
SF-539; Homo sapiens, SF-539
  GI50: > 100 µM
MDA-MB-435; Homo sapiens, MDA-MB-435
  GI50: > 100 µM

## COc1cc2c3c(n(C)c(=O)c2cc1OC)-c1cc2c(cc1C3)OCO2
[1]
  MGM: 43.7
SN12C; Homo sapiens, SN12C
  GI50: 43.6 µM
UACC-62; Homo sapiens, UACC-62
  GI50: 50 µM
OVCAR-3; Homo sapiens, OVCAR-3
  GI50: > 100 µM
DU-145; Homo sapiens, DU-145
  GI50: 42.5 µM
HCT-116; Homo sapiens, HCT-116
  GI50: 42.9 µM
HOP-62; Homo sapiens, HOP-62
  GI50: 11.8 µM
SF-539; Homo sapiens, SF-539
  GI50: 61.2 µM
MDA-MB-435; Homo sapiens, MDA-MB-435
  GI50: > 100 µM

## COc1cc2c3c(n(CCCCl)c(=O)c2cc1OC)-c1cc2c(cc1C3=O)OCO2
[1]
  MGM: 47.9
SN12C; Homo sapiens, SN12C
  GI50: 24 µM
UACC-62; Homo sapiens, UACC-62
  GI50: 68.6 µM
OVCAR-3; Homo sapiens, OVCAR-3
  GI50: > 100 µM
DU-145; Homo sapiens, DU-145
  GI50: 16.8 µM
HCT-116; Homo sapiens, HCT-116
  GI50: 72.6 µM
HOP-62; Homo sapiens, HOP-62
  GI50: 40.4 µM
SF-539; Homo sapiens, SF-539
  GI50: 40.7 µM
MDA-MB-435; Homo sapiens, MDA-MB-435
  GI50: 80.5 µM

## COc1cc2c(cc1OC)-c1c(c3cc(OC)c(OC)cc3c(=O)n1CCCNCCCCO)C2=O
[1]
  MGM: 0.85
SN12C
  GI50: 0.11 µM
UACC-62
  GI50: 1.67 µM
OVCAR-3
  GI50: 3.52 µM
DU-145
  GI50: 0.1 µM
HCT-116
  GI50: 0.71 µM
HOP-62
  GI50: 0.14 µM
SF-539
  GI50: 0.06 µM
MDA-MB-435
  GI50: 2.36 µM

## COc1cc2c(cc1OC)-c1c(c3cc(OC)c(OC)cc3c(=O)n1CCCNCCO)C2=O
[1]
  MGM: 0.51
SN12C
  GI50: 0.05 µM
UACC-62; Homo sapiens, UACC-62
  GI50: 0.38 µM
OVCAR-3
  GI50: 11.2 µM
DU-145
  GI50: 0.02 µM
HCT-116; Homo sapiens, HCT-116
  GI50: 0.31 µM
HOP-62
  GI50: 0.05 µM
SF-539
  GI50: 0.01 µM
MDA-MB-435; Homo sapiens, MDA-MB-435
  GI50: 1.25 µM

## O=C1c2ccccc2-c2c1c1ccccc1c(=O)n2O
[1]
  MGM: 29.5
SN12C; Homo sapiens, SN12C
  GI50: 35.7 µM
UACC-62; Homo sapiens, UACC-62
  GI50: 21.5 µM
OVCAR-3; Homo sapiens, OVCAR-3
  GI50: 30.2 µM
DU-145; Homo sapiens, DU-145
  GI50: 40.2 µM
HCT-116; Homo sapiens, HCT-116
  GI50: 24.3 µM
HOP-62; Homo sapiens, HOP-62
  GI50: 56.6 µM
SF-539; Homo sapiens, SF-539
  GI50: 15.3 µM
MDA-MB-435; Homo sapiens, MDA-MB-435
  GI50: 29.1 µM

## COc1cc2c(cc1OC)-c1c(c3cc(OC)c(OC)cc3c(=O)n1CCCNCCCO)C2=O
[1]
  MGM: 0.55
SN12C; Homo sapiens, SN12C
  GI50: 0.15 µM
UACC-62; Homo sapiens, UACC-62
  GI50: 1.51 µM
OVCAR-3; Homo sapiens, OVCAR-3
  GI50: 1.9 µM
DU-145
  GI50: 0.1 µM
HCT-116; Homo sapiens, HCT-116
  GI50: 0.46 µM
HOP-62
  GI50: 0.07 µM
SF-539
  GI50: 0.08 µM
MDA-MB-435
  GI50: 1.09 µM

## COc1cc2c3c(n(C)c(=O)c2cc1OC)-c1cc2c(cc1C3=O)OCO2
[1]
  MGM: 20
SN12C; Homo sapiens, SN12C
  GI50: 68 µM
UACC-62; Homo sapiens, UACC-62
  GI50: 4.2 µM
DU-145; Homo sapiens, DU-145
  GI50: 37 µM
HCT-116; Homo sapiens, HCT-116
  GI50: 35 µM
HOP-62; Homo sapiens, HOP-62
  GI50: 1.3 µM
SF-539; Homo sapiens, SF-539
  GI50: 41 µM
MDA-MB-435; Homo sapiens, MDA-MB-435
  GI50: 96 µM

## COc1cc2c3c(n(CCCN)c(=O)c2cc1OC)-c1ccc2ccccc2c1C3=O.Cl
[1]
  MGM: 3.72
SN12C; Homo sapiens, SN12C
  GI50: 6.54 µM
UACC-62; Homo sapiens, UACC-62
  GI50: 17.5 µM
OVCAR-3; Homo sapiens, OVCAR-3
  GI50: 3.73 µM
DU-145; Homo sapiens, DU-145
  GI50: 1.64 µM
HCT-116; Homo sapiens, HCT-116
  GI50: 1.73 µM
HOP-62; Homo sapiens, HOP-62
  GI50: 1.89 µM
SF-539; Homo sapiens, SF-539
  GI50: 1.53 µM
MDA-MB-435; Homo sapiens, MDA-MB-435
  GI50: 2.14 µM

## O=C1c2cc3c(cc2-c2c1c1ccccc1c(=O)n2CCCNCCCO)OCO3
[1]
  MGM: 15.5
SN12C; Homo sapiens, SN12C
  GI50: 14.2 µM
UACC-62; Homo sapiens, UACC-62
  GI50: > 100 µM
OVCAR-3; Homo sapiens, OVCAR-3
  GI50: 15 µM
DU-145; Homo sapiens, DU-145
  GI50: 16.7 µM
HCT-116; Homo sapiens, HCT-116
  GI50: 12.5 µM
HOP-62; Homo sapiens, HOP-62
  GI50: 7.17 µM
SF-539; Homo sapiens, SF-539
  GI50: 16.2 µM
MDA-MB-435; Homo sapiens, MDA-MB-435
  GI50: 19.9 µM

## COc1cc2c(cc1OC)-c1c(c3cc(OC)c(OC)cc3c(=O)n1CCCNCCCCO)C2=O.Cl
[1]
  MGM: 1.47
SN12C
  GI50: 0.28 µM
UACC-62; Homo sapiens, UACC-62
  GI50: 1.76 µM
OVCAR-3; Homo sapiens, OVCAR-3
  GI50: 5.49 µM
DU-145
  GI50: 0.21 µM
HCT-116; Homo sapiens, HCT-116
  GI50: 0.81 µM
HOP-62; Homo sapiens, HOP-62
  GI50: 0.26 µM
SF-539
  GI50: 0.59 µM
MDA-MB-435; Homo sapiens, MDA-MB-435
  GI50: 2.09 µM

## COc1cc2c(cc1OC)-c1c(c3cc(OC)c(OC)cc3c(=O)n1CCCBr)C2=O
[1]
  MGM: 6.91
SN12C; Homo sapiens, SN12C
  GI50: 3.15 µM
UACC-62; Homo sapiens, UACC-62
  GI50: 1.91 µM
OVCAR-3; Homo sapiens, OVCAR-3
  GI50: 60.1 µM
DU-145; Homo sapiens, DU-145
  GI50: 1.92 µM
HCT-116; Homo sapiens, HCT-116
  GI50: 3.53 µM
HOP-62; Homo sapiens, HOP-62
  GI50: 1.87 µM
SF-539; Homo sapiens, SF-539
  GI50: 2.58 µM
MDA-MB-435; Homo sapiens, MDA-MB-435
  GI50: 11.7 µM

## CC[C@@]1(O)C(=O)OCc2c1cc1n(c2=O)Cc2cc3ccccc3nc2-1 [CAMPTOTHECIN]
SN12C; Homo sapiens, SN12C
  GI50: 0.02 µM
UACC-62; Homo sapiens, UACC-62
  GI50: 0.01 µM
DU-145; Homo sapiens, DU-145
  GI50: 0.01 µM
HCT-116; Homo sapiens, HCT-116
  GI50: 0.03 µM
HOP-62; Homo sapiens, HOP-62
  GI50: 0.01 µM
SF-539; Homo sapiens, SF-539
  GI50: 0.01 µM
MDA-MB-435; Homo sapiens, MDA-MB-435
  GI50: 0.04 µM

## O=C1c2ccccc2-c2c1c1ccccc1c(=O)n2CCCO
[1]
  MGM: 10.3
SN12C; Homo sapiens, SN12C
  GI50: 6.49 µM
UACC-62; Homo sapiens, UACC-62
  GI50: 16.2 µM
OVCAR-3; Homo sapiens, OVCAR-3
  GI50: 28.8 µM
DU-145; Homo sapiens, DU-145
  GI50: 9.56 µM
HCT-116; Homo sapiens, HCT-116
  GI50: 3.64 µM
HOP-62; Homo sapiens, HOP-62
  GI50: 4.89 µM
SF-539; Homo sapiens, SF-539
  GI50: 52.5 µM
MDA-MB-435; Homo sapiens, MDA-MB-435
  GI50: 39.7 µM
